The source of these data is BindingDB's records for doi:10.1021/jm970235u (Takeda Chemical Industries, 1998).

Peptide text beside a SMILES is read from it.

The target in the experiment is Integrin alpha-IIb/beta-3 (Homo sapiens, UniProt P08514+P05106). Kind of experiment: Concentration required to inhibit adenosine diphosphate (ADP) induced aggregation of human platelets by 50% in vitro. In a few lines: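 PRP obtained by centrifugation and adjusted to […]. PRP stirred at 1000 rpm and prewarmed 2 min at 37 °C with compound. Submaximal ADP added; light-transmittance aggregometry.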
Sequence of Integrin alpha-IIb/beta-3 (P05106 27-788 limits assumed): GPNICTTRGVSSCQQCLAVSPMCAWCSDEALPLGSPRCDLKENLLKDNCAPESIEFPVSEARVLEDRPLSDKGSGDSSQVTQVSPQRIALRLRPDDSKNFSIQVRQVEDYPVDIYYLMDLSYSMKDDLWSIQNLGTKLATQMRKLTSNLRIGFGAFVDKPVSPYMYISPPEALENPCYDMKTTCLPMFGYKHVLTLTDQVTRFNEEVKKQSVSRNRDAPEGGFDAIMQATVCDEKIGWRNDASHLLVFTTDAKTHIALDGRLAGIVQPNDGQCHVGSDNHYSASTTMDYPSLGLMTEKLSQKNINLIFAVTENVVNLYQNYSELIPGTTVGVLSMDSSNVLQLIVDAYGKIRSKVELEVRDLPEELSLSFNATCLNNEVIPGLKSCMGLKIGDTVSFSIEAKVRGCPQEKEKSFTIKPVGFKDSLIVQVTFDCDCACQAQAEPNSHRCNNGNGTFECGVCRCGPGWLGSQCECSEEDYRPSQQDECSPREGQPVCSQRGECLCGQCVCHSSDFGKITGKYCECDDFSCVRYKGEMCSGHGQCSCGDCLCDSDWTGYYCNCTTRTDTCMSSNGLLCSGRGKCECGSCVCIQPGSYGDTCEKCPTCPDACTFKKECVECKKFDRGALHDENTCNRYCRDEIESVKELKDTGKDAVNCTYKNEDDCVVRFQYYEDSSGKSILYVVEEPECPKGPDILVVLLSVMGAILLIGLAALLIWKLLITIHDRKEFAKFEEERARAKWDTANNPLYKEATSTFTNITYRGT
Sequence of Integrin alpha-IIb/beta-3 (P08514 32-887 limits assumed): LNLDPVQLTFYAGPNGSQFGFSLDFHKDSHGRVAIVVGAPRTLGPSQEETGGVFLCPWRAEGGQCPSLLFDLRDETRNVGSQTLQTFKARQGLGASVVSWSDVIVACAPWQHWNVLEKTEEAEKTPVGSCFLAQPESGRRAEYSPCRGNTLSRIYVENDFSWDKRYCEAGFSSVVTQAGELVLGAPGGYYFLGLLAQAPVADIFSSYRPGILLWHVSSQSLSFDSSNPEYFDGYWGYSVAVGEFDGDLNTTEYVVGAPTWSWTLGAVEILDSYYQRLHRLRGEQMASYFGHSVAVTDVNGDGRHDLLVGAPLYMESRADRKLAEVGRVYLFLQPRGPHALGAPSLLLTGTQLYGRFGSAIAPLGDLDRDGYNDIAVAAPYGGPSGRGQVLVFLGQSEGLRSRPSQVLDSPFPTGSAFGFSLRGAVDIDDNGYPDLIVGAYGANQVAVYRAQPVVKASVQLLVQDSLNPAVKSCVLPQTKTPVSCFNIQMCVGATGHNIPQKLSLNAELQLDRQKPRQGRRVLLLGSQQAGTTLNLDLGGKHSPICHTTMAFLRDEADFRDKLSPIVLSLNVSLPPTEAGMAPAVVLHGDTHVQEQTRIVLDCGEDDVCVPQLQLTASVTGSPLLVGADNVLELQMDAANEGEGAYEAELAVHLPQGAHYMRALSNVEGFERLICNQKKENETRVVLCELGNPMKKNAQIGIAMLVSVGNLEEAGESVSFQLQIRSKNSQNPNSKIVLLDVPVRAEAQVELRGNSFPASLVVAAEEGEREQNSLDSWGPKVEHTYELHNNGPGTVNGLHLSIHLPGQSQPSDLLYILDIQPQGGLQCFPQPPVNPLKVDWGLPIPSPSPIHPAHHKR
Sequence of Integrin alpha-IIb/beta-3 (P08514 891-1039 limits assumed): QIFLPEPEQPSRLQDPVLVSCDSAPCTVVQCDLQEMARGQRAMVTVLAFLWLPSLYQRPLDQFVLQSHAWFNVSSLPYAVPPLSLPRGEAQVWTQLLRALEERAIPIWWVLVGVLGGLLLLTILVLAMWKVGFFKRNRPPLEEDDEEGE
On to `N=C(N)c1ccc(C(=O)NCC(=O)N2CCN(CC(=O)O)C(=O)[C@@H]2CC(=O)O)cc1`, for which the IC50 was determined as 110 nM. As to `COC(=O)CC[C@H]1C(=O)N(CC(=O)O)CCN1C(=O)CNC(=O)c1ccc(CCN)cc1` [3-((S)-1-{2-[4-(2-Amino-ethyl)-benzoylamino]-acetyl}-4-carboxymethyl-3-oxo-piperazin-2-yl)-propionic acid methyl ester], the IC50 was found to be 120 nM. Molecule `NCCc1ccc(C(=O)NCC(=O)N2CCN(CC(=O)O)C(=O)[C@@H]2CCC(=O)O)cc1` [3-((S)-1-{2-[4-(2-Amino-ethyl)-benzoylamino]-acetyl}-4-carboxymethyl-3-oxo-piperazin-2-yl)-propionic acid] returned an IC50 of 110 nM. In turn, `COC(=O)CC[C@H]1C(=O)N(CC(=O)O)CCN1C(=O)CNC(=O)c1ccc(CCN(C)C)cc1` [3-((S)-4-Carboxymethyl-1-{2-[4-(2-dimethylamino-ethyl)-benzoylamino]-acetyl}-3-oxo-piperazin-2-yl)-propionic acid methyl ester] came in with an IC50 of 2300 nM.

`CN(C)CCc1ccc(C(=O)NCC(=O)N2CCN(CC(=O)O)C(=O)[C@@H]2CCC(=O)O)cc1` [3-((S)-4-Carboxymethyl-1-{2-[4-(2-dimethylamino-ethyl)-benzoylamino]-acetyl}-3-oxo-piperazin-2-yl)-propionic acid] showed an IC50 of 2500 nM.

The molecule `COC(=O)CC[C@H]1C(=O)N(CC(=O)O)CCN1C(=O)CNC(=O)c1ccc(C(=N)N)cc1` [3-{(S)-1-[2-(4-Carbamimidoyl-benzoylamino)-acetyl]-4-carboxymethyl-3-oxo-piperazin-2-yl}-propionic acid methyl ester] gave an IC50 of 90 nM.

For `N=C(N)c1ccc(C(=O)NCC(=O)N2CCN(CC(=O)O)C(=O)[C@@H]2CCC(=O)O)cc1` [3-{(S)-1-[2-(4-Carbamimidoyl-benzoylamino)-acetyl]-4-carboxymethyl-3-oxo-piperazin-2-yl}-propionic acid], the IC50 was 52 nM. To `N=C(N)c1ccc(C(=O)NCC(=O)N2CCN(CCC(=O)O)C(=O)[C@@H]2CC(=O)O)cc1` [3-{(S)-4-[2-(4-Carbamimidoyl-benzoylamino)-acetyl]-3-carboxymethyl-2-oxo-piperazin-1-yl}-propionic acid] belongs 30000 nM. The result for `NCCc1ccc(C(=O)NCC(=O)N2CCN(CC(=O)O)C(=O)C2)cc1` [(4-{2-[4-(2-Amino-ethyl)-benzoylamino]-acetyl}-2-oxo-piperazin-1-yl)-acetic acid] reads 150 nM; that for `N=C(N)c1ccc(CC(=O)NCC(=O)N2CCN(CC(=O)O)C(=O)[C@@H]2CC(=O)O)cc1` [((S)-1-{2-[2-(4-Carbamimidoyl-phenyl)-acetylamino]-acetyl}-4-carboxymethyl-3-oxo-piperazin-2-yl)-acetic acid], 1200 nM. To `NCCc1ccc(C(=O)NCC(=O)N2CCN(CC(=O)O)C(=O)[C@@H]2CC(=O)O)cc1` [((S)-1-{2-[4-(2-Amino-ethyl)-benzoylamino]-acetyl}-4-carboxymethyl-3-oxo-piperazin-2-yl)-acetic acid] belongs 130 nM; to `NCCCc1ccc(C(=O)NCC(=O)N2CCN(CC(=O)O)C(=O)[C@@H]2CC(=O)O)cc1` [((S)-1-{2-[4-(3-Amino-propyl)-benzoylamino]-acetyl}-4-carboxymethyl-3-oxo-piperazin-2-yl)-acetic acid], 1030 nM; to `N=C(N)N1CCC(C(=O)NCC(=O)N2CCN(CC(=O)O)C(=O)[C@@H]2CC(=O)O)CC1` [((S)-1-{2-[(1-Carbamimidoyl-piperidine-4-carbonyl)-amino]-acetyl}-4-carboxymethyl-3-oxo-piperazin-2-yl)-acetic acid], 800 nM. `CN(C)C(N)=Nc1ccc(C(=O)NCC(=O)N2CCN(CC(=O)O)C(=O)[C@@H]2CC(=O)O)cc1` [((S)-4-Carboxymethyl-1-{2-[4-(N',N'-dimethyl-guanidino)-benzoylamino]-acetyl}-3-oxo-piperazin-2-yl)-acetic acid] gave an IC50 of 11000 nM.

The molecule `N=C(N)NCC1CCC(C(=O)NCC(=O)N2CCN(CC(=O)O)C(=O)[C@@H]2CC(=O)O)CC1` (stereo partly drawn) [((S)-4-Carboxymethyl-1-{2-[(4-guanidinomethyl-cyclohexanecarbonyl)-amino]-acetyl}-3-oxo-piperazin-2-yl)-acetic acid] yielded an IC50 of 1100 nM.

In turn, `COC(=O)C[C@H]1C(=O)N(CC(=O)O)CCN1C(=O)CNC(=O)c1ccc(CCN)cc1` [((S)-4-{2-[4-(2-Amino-ethyl)-benzoylamino]-acetyl}-3-methoxycarbonylmethyl-2-oxo-piperazin-1-yl)-acetic acid] registered an IC50 of 78 nM. The result for `NC(N)=NCCC[C@H](N)C(=O)NCC(=O)N[C@@H](CC(=O)O)C(=O)N[C@@H](Cc1ccccc1)C(=O)O` [(R)-3-[2-((S)-2-Amino-5-guanidino-pentanoylamino)-acetylamino]-N-((S)-1-carboxy-2-phenyl-ethyl)-succinamic acid] (H-RGDF-OH) reads 48000 nM; that for `N=C(N)c1ccc(C(=O)NCC(=O)N2CCN([C@@H](Cc3ccccc3)C(=O)O)C(=O)[C@@H]2CC(=O)O)cc1` [(S)-2-{(S)-4-[2-(4-Carbamimidoyl-benzoylamino)-acetyl]-3-carboxymethyl-2-oxo-piperazin-1-yl}-3-phenyl-propionic acid], 4100 nM. `C[C@@H](C(=O)O)N1CCN(C(=O)CNC(=O)c2ccc(C(=N)N)cc2)[C@@H](CC(=O)O)C1=O` [(S)-2-{(S)-4-[2-(4-Carbamimidoyl-benzoylamino)-acetyl]-3-carboxymethyl-2-oxo-piperazin-1-yl}-propionic acid] showed an IC50 of 1500 nM. To `N=C(N)c1ccc(C(=O)NCC(=O)N2CCN(CC(=O)O)C(=O)C2)cc1` [{4-[2-(4-Carbamimidoyl-benzoylamino)-acetyl]-2-oxo-piperazin-1-yl}-acetic acid] belongs 94 nM. To `COC(=O)C[C@@H]1C(=O)N(CC(=O)O)CCN1C(=O)CNC(=O)c1ccc(C(=N)N)cc1` [{(R)-4-[2-(4-Carbamimidoyl-benzoylamino)-acetyl]-3-methoxycarbonylmethyl-2-oxo-piperazin-1-yl}-acetic acid] belongs 580 nM.

`N=C(N)c1cccc(C(=O)NCC(=O)N2CCN(CC(=O)O)C(=O)[C@@H]2CC(=O)O)c1` [{(S)-1-[2-(3-Carbamimidoyl-benzoylamino)-acetyl]-4-carboxymethyl-3-oxo-piperazin-2-yl}-acetic acid] had an IC50 of 13000 nM. The result for `N=C(N)c1ccc(C(=O)NCC(=O)N2CCN(CC(N)=O)C(=O)[C@@H]2CC(=O)O)cc1` [{(S)-1-[2-(4-Carbamimidoyl-benzoylamino)-acetyl]-4-carbamoylmethyl-3-oxo-piperazin-2-yl}-acetic acid] reads 30000 nM. The result for `COC(=O)CN1CCN(C(=O)CNC(=O)c2ccc(C(=N)N)cc2)[C@@H](CC(=O)O)C1=O` [{(S)-1-[2-(4-Carbamimidoyl-benzoylamino)-acetyl]-4-methoxycarbonylmethyl-3-oxo-piperazin-2-yl}-acetic acid] reads 2600 nM; that for `N=C(N)c1ccc(C(=O)NCC(=O)N2CCN(CC(=O)O)C(=O)[C@@H]2Cc2ccccc2)cc1` [{(S)-3-Benzyl-4-[2-(4-carbamimidoyl-benzoylamino)-acetyl]-2-oxo-piperazin-1-yl}-acetic acid], 110 nM; that for `NC(N)=Nc1ccc(C(=O)NCC(=O)N2CCN(CC(=O)O)C(=O)[C@@H]2CC(=O)O)cc1` [{(S)-4-Carboxymethyl-1-[2-(4-guanidino-benzoylamino)-acetyl]-3-oxo-piperazin-2-yl}-acetic acid], 350 nM. `N=C(N)NCc1ccc(C(=O)NCC(=O)N2CCN(CC(=O)O)C(=O)[C@@H]2CC(=O)O)cc1` [{(S)-4-Carboxymethyl-1-[2-(4-guanidinomethyl-benzoylamino)-acetyl]-3-oxo-piperazin-2-yl}-acetic acid] yielded an IC50 of 560 nM.

`N=C(N)NCCCCC(=O)NCC(=O)N1CCN(CC(=O)O)C(=O)[C@@H]1CC(=O)O` [{(S)-4-Carboxymethyl-1-[2-(5-guanidino-pentanoylamino)-acetyl]-3-oxo-piperazin-2-yl}-acetic acid] showed an IC50 of 3600 nM. Molecule `N=C(N)c1ccc(C(=O)NCC(=O)N2CCN(CC(=O)O)C(=O)[C@@H]2CC(N)=O)cc1` [{(S)-4-[2-(4-Carbamimidoyl-benzoylamino)-acetyl]-3-carbamoylmethyl-2-oxo-piperazin-1-yl}-acetic acid] returned an IC50 of 740 nM.
